Source: ChEMBL document CHEMBL4014339, “Discovery of 1,4-Benzodiazepine-2,5-dione (BZD) Derivatives as Dual Nucleotide Binding Oligomerization Domain Containing 1/2 (NOD1/NOD2) Antagonists Sensitizing Paclitaxel (PTX) To Suppress Lewis Lung Carcinoma (LLC) Growth in Vivo” (J Med Chem, 2017)
Active and inactive are the calls of the source. No cut-off for these calls is given here.

What was measured:
[1] = target: T1, Nucleotide-binding oligomerization domain-containing protein 1 (Homo sapiens) (UniProt Q9Y239); test: Antagonist activity at human NOD1 expressed in HEK-Blue cells assessed as inhibition of C12-iE-DAP-stimulated cell activation at 10 uM preincubated for 3 hrs followed by C12-iE-DAP addition measured after 20 hrs by SEAP reporter gene assay; assay type: cell-based
T1 sequence (whole entry): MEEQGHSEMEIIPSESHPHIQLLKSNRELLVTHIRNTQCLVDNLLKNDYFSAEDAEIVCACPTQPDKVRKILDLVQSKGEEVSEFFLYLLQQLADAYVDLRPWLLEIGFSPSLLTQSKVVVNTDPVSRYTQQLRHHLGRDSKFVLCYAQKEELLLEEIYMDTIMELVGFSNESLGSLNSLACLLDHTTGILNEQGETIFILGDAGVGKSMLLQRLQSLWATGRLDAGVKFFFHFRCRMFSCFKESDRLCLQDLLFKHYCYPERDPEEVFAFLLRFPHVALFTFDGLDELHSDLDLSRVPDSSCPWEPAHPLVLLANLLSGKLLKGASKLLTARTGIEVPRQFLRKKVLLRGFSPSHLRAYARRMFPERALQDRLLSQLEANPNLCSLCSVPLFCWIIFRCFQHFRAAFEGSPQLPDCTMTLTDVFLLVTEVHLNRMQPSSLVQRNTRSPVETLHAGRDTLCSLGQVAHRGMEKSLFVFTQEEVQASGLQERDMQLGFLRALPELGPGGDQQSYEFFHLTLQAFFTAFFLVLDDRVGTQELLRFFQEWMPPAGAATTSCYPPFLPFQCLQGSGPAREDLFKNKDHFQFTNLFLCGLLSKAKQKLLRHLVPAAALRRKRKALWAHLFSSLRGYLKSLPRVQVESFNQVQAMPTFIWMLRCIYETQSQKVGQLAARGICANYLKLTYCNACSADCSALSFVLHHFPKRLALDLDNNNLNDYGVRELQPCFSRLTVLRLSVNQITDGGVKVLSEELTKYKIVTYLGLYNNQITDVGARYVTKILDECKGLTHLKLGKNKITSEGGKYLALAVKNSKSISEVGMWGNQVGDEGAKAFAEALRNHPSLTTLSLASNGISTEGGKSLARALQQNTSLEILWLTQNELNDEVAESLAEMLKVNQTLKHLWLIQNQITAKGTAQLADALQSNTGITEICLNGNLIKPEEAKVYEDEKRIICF
Procedure, shortened: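 HEK-Blue hNOD1 or hNOD2 cells preincubated with compound 3 h, then stimulated 20 h with C12-iE-DAP 50 ng/mL (NOD1) or MDP 100 ng/mL (NOD2); SEAP in supernatant quantified. Primary screen at 10 μM, hits repeated in triplicate; IC50 from dose-response, mean ± SD (n = 3), only for compounds reaching ≥50% inhibition at the screening concentration.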

[2] = target: Toll-like receptor 4 (Homo sapiens) (UniProt O00206); test: Inhibition of human TLR4 expressed in HEK-Blue cells assessed as reduction in LPS-EK-stimulated SEAP release preincubated for 3 hrs followed by LPS-EK addition measured after 20 hrs by spectrophotometric analysis; assay type: cell-based
[3] = target: T1, Nucleotide-binding oligomerization domain-containing protein 1 (Homo sapiens); test: Inhibition of NOD1 in human PBMC-derived macrophages assessed as reduction in C12-iE-DAP-stimulated TNFalpha mRNA expression preincubated for 1 hr followed by C12-iE-DAP stimulation for 90 mins by RT-qPCR analysis
Procedure, shortened: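 Human CD14+ monocytes from donor PBMC, differentiated 7 days with M-CSF 20 ng/mL to macrophages; 1.0 × 10^6 cells pretreated 1 h with compound (final 0.1% DMSO), then C12-iE-DAP 500 ng/mL or MDP 5 μg/mL for 90 min. IL-6/TNF-α mRNA by qRT-PCR, normalized to GAPDH; stimulated response set to 100%.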

[4] = target: T1, Nucleotide-binding oligomerization domain-containing protein 1 (Homo sapiens); test: Inhibition of NOD1 in human THP1 cells assessed as suppression of C12-iE-DAP-stimulated p38 phosphorylation at 1 to 10 uM preincubated for 1 hr followed by C12-iE-DAP stimulation after 45 mins by Western blot analysis; assay type: cell-based
Procedure, shortened: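 PMA (20 ng/mL, 48 h)-differentiated THP1 macrophages rested 24 h in PMA-free medium, serum-starved (0.1% FBS) overnight, pretreated 1 h with compound, stimulated 45 min with C12-iE-DAP 50 ng/mL. Lysates run on 8% SDS-PAGE, immunoblotted for phospho and total RIP2, p38, JNK, ERK and IκBα.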

[5] = target: T1, Nucleotide-binding oligomerization domain-containing protein 1 (Homo sapiens); test: Inhibition of NOD1 in human PBMC-derived macrophages assessed as reduction in C12-iE-DAP-stimulated RIP2 phosphorylation at 1 to 10 uM preincubated for 1 hr followed by C12-iE-DAP stimulation for 45 mins by Western blot analysis
[6] = target: T1, Nucleotide-binding oligomerization domain-containing protein 1 (Homo sapiens); test: Inhibition of NOD1 in human PBMC-derived macrophages assessed as reduction in C12-iE-DAP-stimulated JNK phosphorylation at 1 to 10 uM preincubated for 1 hr followed by C12-iE-DAP stimulation for 45 mins by Western blot analysis
[7] = target: T1, Nucleotide-binding oligomerization domain-containing protein 1 (Homo sapiens); test: Inhibition of NOD1 in human PBMC-derived macrophages assessed as reduction in C12-iE-DAP-stimulated p38 phosphorylation at 1 to 10 uM preincubated for 1 hr followed by C12-iE-DAP stimulation for 45 mins by Western blot analysis
[8] = target: T2, Nucleotide-binding oligomerization domain-containing protein 2 (Homo sapiens, UniProt Q9HC29); test: Inhibition of human NOD2 expressed in HEK293 cells assessed as suppression of MDP-stimulated p38 phosphorylation preincubated for 1 hr followed by MDP stimulation measured after 1 hr by Western blot analysis
[9] = target: T2, Nucleotide-binding oligomerization domain-containing protein 2; test: Inhibition of human NOD2 expressed in HEK293 cells assessed as suppression of MDP-stimulated RIP2 phosphorylation preincubated for 1 hr followed by MDP stimulation measured after 1 hr by Western blot analysis
[10] = target: T2, Nucleotide-binding oligomerization domain-containing protein 2; test: Inhibition of NOD2 in human PBMC-derived macrophages assessed as reduction in MDP-stimulated JNK phosphorylation at 1 to 10 uM preincubated for 1 hr followed by MDP stimulation for 1 hr by Western blot analysis
[11] = target: T2, Nucleotide-binding oligomerization domain-containing protein 2; test: Inhibition of NOD2 in human PBMC-derived macrophages assessed as reduction in MDP-stimulated RIP2 phosphorylation at 1 to 10 uM preincubated for 1 hr followed by MDP stimulation for 1 hr by Western blot analysis
[12] = target: T2, Nucleotide-binding oligomerization domain-containing protein 2; test: Inhibition of NOD2 in human PBMC-derived macrophages assessed as reduction of MDP-mediated decrease in IkBalpha levels at 1 to 10 uM preincubated for 1 hr followed by MDP stimulation for 1 hr by Western blot analysis

T2 sequence (Q9HC29 whole entry, the tested form may be a part): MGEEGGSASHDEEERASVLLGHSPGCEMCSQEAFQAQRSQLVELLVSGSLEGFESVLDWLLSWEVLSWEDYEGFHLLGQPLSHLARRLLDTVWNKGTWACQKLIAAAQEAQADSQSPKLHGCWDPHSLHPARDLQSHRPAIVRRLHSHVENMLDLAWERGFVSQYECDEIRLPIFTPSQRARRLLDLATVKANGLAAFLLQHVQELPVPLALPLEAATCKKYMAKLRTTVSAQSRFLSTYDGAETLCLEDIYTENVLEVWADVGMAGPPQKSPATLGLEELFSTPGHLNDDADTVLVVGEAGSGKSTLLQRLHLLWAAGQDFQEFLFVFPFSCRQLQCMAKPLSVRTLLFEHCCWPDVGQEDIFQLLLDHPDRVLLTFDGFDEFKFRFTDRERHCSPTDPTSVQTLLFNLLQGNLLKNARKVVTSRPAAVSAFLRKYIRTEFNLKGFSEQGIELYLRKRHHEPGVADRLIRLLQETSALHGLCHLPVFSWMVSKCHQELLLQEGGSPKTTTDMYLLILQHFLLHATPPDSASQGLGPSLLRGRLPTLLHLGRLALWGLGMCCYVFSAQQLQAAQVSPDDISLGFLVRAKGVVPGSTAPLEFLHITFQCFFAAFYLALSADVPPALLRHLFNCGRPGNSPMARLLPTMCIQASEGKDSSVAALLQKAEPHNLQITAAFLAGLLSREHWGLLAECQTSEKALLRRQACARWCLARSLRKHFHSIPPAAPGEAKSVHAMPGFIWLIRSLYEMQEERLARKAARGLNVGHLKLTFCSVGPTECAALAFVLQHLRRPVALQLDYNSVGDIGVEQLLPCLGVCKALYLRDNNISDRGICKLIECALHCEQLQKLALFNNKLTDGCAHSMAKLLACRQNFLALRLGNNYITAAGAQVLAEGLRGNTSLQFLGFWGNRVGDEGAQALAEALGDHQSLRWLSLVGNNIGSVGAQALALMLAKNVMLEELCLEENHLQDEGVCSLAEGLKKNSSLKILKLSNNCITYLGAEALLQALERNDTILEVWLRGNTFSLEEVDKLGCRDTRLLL
Toll-like receptor 4 (Homo sapiens), sequence (O00206 whole entry, the tested form may be a part): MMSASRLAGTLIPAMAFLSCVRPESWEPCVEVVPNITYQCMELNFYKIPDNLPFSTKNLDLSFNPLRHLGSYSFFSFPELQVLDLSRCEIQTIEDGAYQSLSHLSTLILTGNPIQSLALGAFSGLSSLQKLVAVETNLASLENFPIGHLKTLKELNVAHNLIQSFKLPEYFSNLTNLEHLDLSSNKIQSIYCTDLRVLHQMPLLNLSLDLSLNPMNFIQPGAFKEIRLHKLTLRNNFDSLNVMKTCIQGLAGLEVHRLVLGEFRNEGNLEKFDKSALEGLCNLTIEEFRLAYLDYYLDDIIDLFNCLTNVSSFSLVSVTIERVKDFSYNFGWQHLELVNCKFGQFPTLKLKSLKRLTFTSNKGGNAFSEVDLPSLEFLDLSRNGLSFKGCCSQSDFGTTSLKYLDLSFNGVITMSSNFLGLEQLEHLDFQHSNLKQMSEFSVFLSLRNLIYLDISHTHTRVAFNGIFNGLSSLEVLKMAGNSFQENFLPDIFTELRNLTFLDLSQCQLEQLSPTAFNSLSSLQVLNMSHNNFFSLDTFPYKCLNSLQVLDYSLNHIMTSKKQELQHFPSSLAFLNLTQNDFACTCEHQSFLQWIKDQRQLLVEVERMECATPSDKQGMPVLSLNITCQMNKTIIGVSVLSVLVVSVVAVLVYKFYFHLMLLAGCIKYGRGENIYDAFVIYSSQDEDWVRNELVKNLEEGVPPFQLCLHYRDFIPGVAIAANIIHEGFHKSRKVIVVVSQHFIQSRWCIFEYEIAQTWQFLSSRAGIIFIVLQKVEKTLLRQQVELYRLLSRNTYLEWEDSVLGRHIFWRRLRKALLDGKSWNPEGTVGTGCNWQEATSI

SMILES: CCCNC(=O)CC[C@H]1NC(=O)c2cc(Oc3cccc(N(C)C)c3)c(NC(=O)COCc3ccccc3)cc2NC1=O
- inhibition [1]: 86.2%
- inhibition [2]: inactive
- inhibition [3]: Dose-dependent effect
- inhibition [4]: Active
- inhibition [5]: Active
- inhibition [6]: Active
- inhibition [7]: Active
- inhibition [8]: Dose-dependent effect
- inhibition [9]: Dose-dependent effect
- inhibition [10]: Active
- inhibition [11]: Active
- inhibition [12]: Active
